Calls of active or inactive are those of the source. The rule behind the calls is not given here.
Tests used:
[1] = organism: Homo sapiens; assay: Selectivity ratio of IC50 for human recombinant LMW-PTP IF2 to IC50 for human recombinant LMW-PTP IF1
[2] = target: T1, Low molecular weight phosphotyrosine protein phosphatase (Homo sapiens, UniProt P24666); assay: Inhibition of human recombinant LMW-PTP IF2 expressed in Escherichia coli TB1 using p-nitrophenylphosphate as substrate
T1 sequence (P24666 whole entry): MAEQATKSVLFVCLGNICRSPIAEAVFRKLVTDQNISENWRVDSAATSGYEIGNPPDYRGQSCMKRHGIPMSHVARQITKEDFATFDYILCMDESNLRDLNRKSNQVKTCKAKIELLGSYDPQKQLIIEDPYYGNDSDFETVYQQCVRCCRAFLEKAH

[3] = target: T1, Low molecular weight phosphotyrosine protein phosphatase; assay: Inhibition of human recombinant LMW-PTP IF1 expressed in Escherichia coli TB1 using p-nitrophenylphosphate as substrate
[4] = target: T2, Tyrosine-protein phosphatase non-receptor type 2 (Homo sapiens, UniProt P17706); assay: Inhibition of TC-PTP (unknown origin) purchased from New England Biolabs using p-nitrophenylphosphate as substrate
T2 sequence (P17706 whole entry): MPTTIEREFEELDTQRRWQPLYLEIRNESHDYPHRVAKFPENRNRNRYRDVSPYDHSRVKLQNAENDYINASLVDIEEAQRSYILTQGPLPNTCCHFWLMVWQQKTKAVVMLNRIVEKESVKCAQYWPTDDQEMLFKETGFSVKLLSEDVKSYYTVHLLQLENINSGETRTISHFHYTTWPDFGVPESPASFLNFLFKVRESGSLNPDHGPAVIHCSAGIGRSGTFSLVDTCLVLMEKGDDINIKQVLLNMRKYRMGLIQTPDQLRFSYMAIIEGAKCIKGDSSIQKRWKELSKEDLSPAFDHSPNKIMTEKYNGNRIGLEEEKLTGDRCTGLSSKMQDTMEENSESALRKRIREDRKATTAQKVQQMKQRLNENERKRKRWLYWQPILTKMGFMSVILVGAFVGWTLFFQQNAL

[5] = organism: Homo sapiens; assay: Selectivity ratio of IC50 for TC-PTP (unknown origin) to IC50 for human recombinant PTP1B
Method in brief: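 Commercial T-cell PTP assayed on p-nitrophenylphosphate at 37 °C, pH 7.0 β,β-dimethylglutarate buffer with 1 mM EDTA and 5 mM DTT; stopped with 1 M KOH, absorbance at 400 nm; IC50 from ratio of activity with and without inhibitor versus inhibitor concentration. Ratio lines pair this with recombinant human PTP1B measured the same way.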

[6] = organism: Homo sapiens; assay: Selectivity ratio of IC50 for human recombinant LMW-PTP IF1 to IC50 for human recombinant PTP1B
[7] = organism: Homo sapiens; assay: Selectivity ratio of IC50 for human recombinant LMW-PTP IF2 to IC50 for human recombinant PTP1B
[8] = target: T3, Tyrosine-protein phosphatase non-receptor type 1 (Homo sapiens, UniProt P18031); assay: Inhibition of human recombinant PTP1B expressed in Escherichia coli TB1 using p-nitrophenylphosphate as substrate
T3 sequence (P18031 whole entry): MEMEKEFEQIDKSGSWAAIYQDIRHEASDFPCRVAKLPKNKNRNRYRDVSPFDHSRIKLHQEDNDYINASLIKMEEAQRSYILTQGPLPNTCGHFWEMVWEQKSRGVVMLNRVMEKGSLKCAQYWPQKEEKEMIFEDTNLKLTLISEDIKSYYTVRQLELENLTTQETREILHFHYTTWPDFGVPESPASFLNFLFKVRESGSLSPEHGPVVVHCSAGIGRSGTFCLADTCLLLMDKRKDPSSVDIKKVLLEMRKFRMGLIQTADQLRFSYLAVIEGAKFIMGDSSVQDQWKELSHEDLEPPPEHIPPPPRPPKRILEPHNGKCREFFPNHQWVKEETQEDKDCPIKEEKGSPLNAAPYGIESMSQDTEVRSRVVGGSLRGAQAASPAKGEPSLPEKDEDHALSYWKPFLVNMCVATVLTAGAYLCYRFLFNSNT

[9] = target: T4, Tyrosine-protein phosphatase non-receptor type 1 (Homo sapiens) (UniProt P18031); assay: Reversible inhibition of human recombinant PTP1B expressed in Escherichia coli TB1 using p-nitrophenylphosphate as substrate assessed as residual activity at 25 times IC50 after 1 hr measured after 400 fold dilution
T4 sequence (whole entry): T3 sequence (P18031 whole entry)
Method in brief: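 Reversibility: PTP1B preincubated 1 h at 37 °C with at least 25-fold […], DMSO in controls; mixture then diluted 400-fold in assay buffer and residual activity measured on p-nitrophenylphosphate; three replicates, mean ± SE.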

[10] = target: T5, Tyrosine-protein phosphatase non-receptor type 1 (Mus musculus) (UniProt P35821); assay: Inhibition of PTP1B in mouse C2C12 cells assessed as increase of 2-deoxy-D-1,2-[3H]-glucose at 25 uM after 90 mins by beta-scintillation counting; format: cell-based
T5 sequence (whole entry): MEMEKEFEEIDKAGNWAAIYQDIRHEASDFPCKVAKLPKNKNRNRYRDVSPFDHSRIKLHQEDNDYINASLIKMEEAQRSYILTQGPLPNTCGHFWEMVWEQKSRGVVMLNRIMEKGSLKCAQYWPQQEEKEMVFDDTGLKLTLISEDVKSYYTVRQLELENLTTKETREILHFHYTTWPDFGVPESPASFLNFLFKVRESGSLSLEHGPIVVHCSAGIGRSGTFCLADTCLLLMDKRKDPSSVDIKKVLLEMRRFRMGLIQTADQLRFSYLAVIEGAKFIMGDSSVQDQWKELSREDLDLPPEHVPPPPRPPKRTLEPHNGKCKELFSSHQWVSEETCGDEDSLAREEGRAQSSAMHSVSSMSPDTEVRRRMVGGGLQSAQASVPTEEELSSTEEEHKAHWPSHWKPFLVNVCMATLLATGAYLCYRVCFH
Method in brief: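 Serum-starved differentiated C2C12 myotubes treated 90 min with 25 µM compound (1.2% DMSO) or 30 min with 10 nM insulin, then 0.1 µCi 2-deoxy-D-[1,2-3H]glucose in Ringer-Hepes for 15 min at 37 °C; cold PBS wash, 0.2 M NaOH lysis, scintillation counting normalized to Bradford protein; three replicates.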

[11] = Cytotoxicity against mouse C2C12 cells expressing PTP1B, TC-PTP, LMW-PTP and insulin receptor assessed as cell viability after 2 hrs by MTT assay; format: cell-based; design: concentration or dose not given beside the values; details: read-out: Activity
Method in brief: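 C2C12 myoblasts differentiated 4 days in DMEM with 2% horse serum, serum-starved 20 h; myotubes then given MTT (0.5 mg/ml final) for 2 h at 37 °C, lysed in DMSO, formazan read at 570 nm; three replicates relative to control.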

[12] = target: T5, Tyrosine-protein phosphatase non-receptor type 1 (Mus musculus); assay: Inhibition of PTP1B in mouse C2C12 cells assessed as increase of insulin receptor beta phosphorylation at 25 uM after 90 mins; format: cell-based
Method in brief: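 Differentiated, 20 h serum-starved C2C12 myotubes exposed to 25 µM compound (DMSO 1.2% final) for 90 min at 37 °C, insulin 10 nM 30 min as positive control; lysates run on SDS-PAGE, Western blot for phospho-insulin receptor β with actin loading control, densitometry; three replicates, p<0.05 versus control.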

[13] = target: T3, Tyrosine-protein phosphatase non-receptor type 1; assay: Noncompetitive inhibition of human recombinant PTP1B expressed in Escherichia coli TB1 using p-nitrophenylphosphate as substrate by Double reciprocal plot analysis
Method in brief: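 PTP1B (human, GST fusion from pGEX-2T in E. coli TB1, thrombin-cleaved, gel-filtered) assayed at 37 °C, pH 7.0 β,β-dimethylglutarate buffer with 1 mM EDTA and 5 mM DTT, p-nitrophenylphosphate at seven final concentrations (0.5–25 mM) with increasing inhibitor; KOH-stopped, A400. Inhibition type from double reciprocal plots; Ki from apparent Km vs inhibitor concentration; triplicate initial rates.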

Ratio IC50 [1]: > 2 | IC50 [2]: > 50 µM | IC50 [3]: 10.8 µM | IC50 [4]: 3.5 µM | Ratio IC50 [5]: 2 | Ratio IC50 [6]: > 2 | Ratio IC50 [7]: > 2 | IC50 [8]: 1.1 µM | Activity [9]: 80% | inhibition [10]: Active | inhibition [12]: Active | Ki [13]: 1.4 µM
Compound: COc1cc(/C=C2\SC(=O)N(Cc3ccc(C(=O)O)cc3)C2=O)ccc1OCCc1ccccc1
viability at 2 h [11]: ≥ 80%

— ChEMBL document CHEMBL3098122, “Synthesis, biological activity and structure-activity relationships of new benzoic acid-based protein tyrosine phosphatase inhibitors endowed with insulinomimetic effects in mouse C2C12 skeletal muscle cells” (Eur J Med Chem, 2014)
